Reference: ChEMBL document CHEMBL1144157, “Synthesis of new 1-phenyl-3-{4-[(2E)-3-phenylprop-2-enoyl]phenyl}-thiourea and urea derivatives with anti-nociceptive activity” (2008)
Calls of active or inactive are those of the source.

Legend:
Mus musculus [1] = test: Antinociceptive activity against acetic acid-induced abdominal constrictions in Swiss mouse assessed as maximal inhibition at 10 mg/kg, ip pretreated 30 mins before acetic acid challenge; type: functional; conditions: Abdomen, route intraperitoneal
Procedure, shortened: (§1)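 Swiss mice (25–35 g), 10 ml/kg ip of compound (1–60 mg/kg) or 0.9% NaCl control, given 30 min before ip 0.6% acetic acid. Abdominal constrictions with hind-limb stretching counted cumulatively over 20 min, mice in separate glass funnels at 20–22 °C. Groups of six to eight. ID50 is the geometric mean with 95% confidence limits, found by graphical interpolation.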

Mus musculus [2] = test: Antinociceptive activity against acetic acid-induced abdominal constrictions in ip dosed Swiss mouse pretreated 30 mins before acetic acid challenge; type: functional; conditions: Abdomen; for ED50: read-out: ID50 (the source's name); procedure, shortened: as §1
Mus musculus [3] = test: Antinociceptive activity against formalin-induced paw pain in ip dosed Swiss mouse pretreated 30 mins before formalin challenge assessed after 0 to 5 mins; type: functional; conditions: for ED50: read-out: ID50 (the source's name)
Procedure, shortened: (§2)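 Mice given compound (6–30 mg/kg, ip) or saline 30 min before intraplantar injection into the right hind paw of 20 µl 2.5% formalin (0.92% formaldehyde) in saline. Paw-licking time scored in a glass cylinder with a 45° mirror, 0–5 min (early phase) and 15–30 min (late phase). n = 6. ID50 as geometric mean with 95% confidence limits.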

Mus musculus [4] = test: Antinociceptive activity against capsaicin-induced paw pain in Swiss mouse assessed as maximal inhibition at 10 mg/kg, ip pretreated 30 mins before capsaicin challenge; type: functional, organism-based; design: dose 10 mg/kg
Mus musculus [5] = test: Antinociceptive activity against acetic acid-induced abdominal constrictions in po dosed Swiss mouse pretreated 30 mins before acetic acid challenge; type: functional; conditions: Abdomen, read-out: ID50 (the source's name)
Procedure, shortened: (§3)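 Oral pretreatment (50–200 mg/kg) of Swiss mice before ip 0.6% acetic acid. Writhing (abdominal contractions plus hind-limb stretching) counted cumulatively for 20 min at 20–22 °C. Six animals per group, mean ± s.e.m. ID50 with 95% confidence limits obtained by graphical interpolation.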

Mus musculus [6] = test: Antinociceptive activity against formalin-induced paw pain in ip dosed Swiss mouse pretreated 30 mins before formalin challenge assessed after 15 to 30 mins; type: functional; conditions: for ED50: read-out: ID50 (the source's name); procedure, shortened: as §2
Mus musculus [7] = test: Antinociceptive activity against acetic acid-induced abdominal constrictions in Swiss mouse assessed as maximal inhibition at 50 mg/kg, po pretreated 30 mins before acetic acid challenge; type: functional; conditions: Abdomen; procedure, shortened: as §3
Mus musculus [8] = test: Antinociceptive activity against acetic acid-induced abdominal constrictions in Swiss mouse assessed as maximal inhibition at 100 mg/kg, po pretreated 30 mins before acetic acid challenge; type: functional; conditions: Abdomen; procedure, shortened: as §3
Mus musculus [9] = test: Antinociceptive activity against heat-induced paw licking in Swiss mouse assessed as increase in licking latency period at 10 mg/kg, ip pretreated 30 mins before heat challenge by hot plate method; type: functional, organism-based; design: dose 10 mg/kg
Procedure, shortened: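 Mice dosed ip (10 mg/kg), saline, or morphine sc, 30 min before placement on a plate held at 56 ± 1 °C. Latency to hind-paw licking, paw shaking or jumping recorded. Animals with baseline latency above 20 s excluded; cut-off 30 s. n = 6.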

Mus musculus [10] = test: Antinociceptive activity against formalin-induced paw pain in Swiss mouse assessed as maximal inhibition at 30 mg/kg, ip pretreated 30 mins before formalin challenge assessed after 0 to 5 mins; type: functional; conditions: route intraperitoneal; procedure, shortened: as §2
Mus musculus [11] = test: Antinociceptive activity against glutamate-induced paw pain in Swiss mouse assessed as maximal inhibition at 10 mg/kg, ip pretreated 30 mins before glutamate challenge; type: functional; conditions: route intraperitoneal
Procedure, shortened: (§4)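 Mice treated ip (6–30 mg/kg) 30 min before intraplantar injection into the right hind paw of 20 µl glutamate in PBS (30 µmol/paw). Time spent licking or biting the paw timed over 0–15 min in glass cylinders. n = 6. ID50 reported with 95% confidence limits.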

Mus musculus [12] = test: Antinociceptive activity against glutamate-induced paw pain in Swiss mouse assessed as maximal inhibition at 30 mg/kg, ip pretreated 30 mins before glutamate challenge; type: functional; conditions: route intraperitoneal; procedure, shortened: as §4
Mus musculus [13] = test: Antinociceptive activity against formalin-induced paw pain in Swiss mouse assessed as maximal inhibition at 10 mg/kg, ip pretreated 30 mins before formalin challenge assessed after 15 to 30 mins; type: functional; conditions: route intraperitoneal; procedure, shortened: as §2
Mus musculus [14] = test: Antinociceptive activity against formalin-induced paw pain in Swiss mouse assessed as maximal inhibition at 6 mg/kg, ip pretreated 30 mins before formalin challenge assessed after 15 to 30 mins; type: functional; conditions: route intraperitoneal; procedure, shortened: as §2
Mus musculus [15] = test: Antinociceptive activity against formalin-induced paw pain in Swiss mouse assessed as maximal inhibition at 30 mg/kg, ip pretreated 30 mins before formalin challenge assessed after 15 to 30 mins; type: functional; conditions: route intraperitoneal; procedure, shortened: as §2
Mus musculus [16] = test: Antinociceptive activity against glutamate-induced paw pain in ip dosed Swiss mouse pretreated 30 mins before glutamate challenge; type: functional; conditions: read-out: ID50 (the source's name); procedure, shortened: as §4
Mus musculus [17] = test: Antinociceptive activity against formalin-induced paw pain in Swiss mouse assessed as maximal inhibition at 10 mg/kg, ip pretreated 30 mins before formalin challenge assessed after 0 to 5 mins; type: functional; conditions: route intraperitoneal; procedure, shortened: as §2
Mus musculus [18] = test: Antinociceptive activity against acetic acid-induced abdominal constrictions in Swiss mouse assessed as maximal inhibition at 200 mg/kg, po pretreated 30 mins before acetic acid challenge; type: functional; conditions: Abdomen; procedure, shortened: as §3
Mus musculus [19] = test: Antinociceptive activity against acetic acid-induced abdominal constrictions in Swiss mouse at 60 mg/kg, ip pretreated 30 mins before acetic acid challenge; type: functional, organism-based; design: dose 60 mg/kg; conditions: Abdomen; procedure, shortened: as §1

SMILES	inhibition in vivo at 10 mg/kg (Mus musculus [1])	Activity (Mus musculus [2])	ED50 (Mus musculus [2])	also measured
COc1ccc(/C=C/C(=O)c2ccc(NC(=S)Nc3ccc(Cl)cc3)cc2)cc1	92%	Dose-dependent effect	10.4 µmol/kg	
COc1ccc(/C=C/C(=O)c2ccc(NC(=O)Nc3ccc(Cl)cc3)cc2)cc1	84.4%	Dose-dependent effect	31.1 µmol/kg	
Cc1ccc(/C=C/C(=O)c2ccc(NC(=S)Nc3ccc(Cl)cc3)cc2)cc1	75.3%	Dose-dependent effect	13.1 µmol/kg	
O=C(Nc1ccc(Cl)cc1)Nc1ccc(C(=O)/C=C/c2ccccc2)cc1	74.6%	Dose-dependent effect	7.25 µmol/kg	
CC(=O)Nc1ccc(O)cc1 [ACETAMINOPHEN]	38%			Activity (Mus musculus [3]): inactive; Activity (Mus musculus [4]): inactive; ED50 (Mus musculus [5]): 1140 µmol/kg
Cc1ccc(/C=C/C(=O)c2ccc(NC(=O)Nc3ccc(Cl)cc3)cc2)cc1	42.8%	Dose-dependent effect	39.7 µmol/kg	
O=C(Nc1ccc(Cl)cc1)Nc1ccc(C(=O)/C=C/c2ccc(Cl)cc2)cc1	51%	Dose-dependent effect	45.4 µmol/kg	
O=C(O)Cc1ccccc1Nc1c(Cl)cccc1Cl [DICLOFENAC]				ED50 (Mus musculus [6]): 34.5 µmol/kg; ED50 (Mus musculus [3]): > 94 µmol/kg
Cc1c(N(C)CS(=O)(=O)O)c(=O)n(-c2ccccc2)n1C [DIPYRONE SODIUM]	33%		162 µmol/kg	ED50 (Mus musculus [6]): 264 µmol/kg; ED50 (Mus musculus [3]): 154 µmol/kg
O=C(/C=C/c1ccc(Cl)cc1)c1ccc(NC(=S)Nc2ccc(Cl)cc2)cc1	100%	Dose-dependent effect	7.59 µmol/kg	
O=C(/C=C/c1ccccc1)c1ccc(NC(=S)Nc2ccc(Cl)cc2)cc1	94.5%	Dose-dependent effect	3.03 µmol/kg	inhibition in vivo at 50 mg/kg (Mus musculus [7]): 23.5%; Activity (Mus musculus [6]): Dose-dependent effect; ED50 (Mus musculus [6]): 26.9 µmol/kg; inhibition in vivo at 100 mg/kg (Mus musculus [8]): 43.4%; Activity (Mus musculus [9]): inactive; inhibition in vivo at 30 mg/kg (Mus musculus [10]): 53.9%; inhibition in vivo at 10 mg/kg (Mus musculus [11]): 42.6%; inhibition in vivo at 30 mg/kg (Mus musculus [12]): 58.3%; inhibition in vivo at 10 mg/kg (Mus musculus [13]): 62.6%; Activity (Mus musculus [3]): Dose-dependent effect; ED50 (Mus musculus [3]): 69.3 µmol/kg; inhibition in vivo at 6 mg/kg (Mus musculus [14]): 51%; inhibition in vivo at 30 mg/kg (Mus musculus [15]): 78.7%; Activity (Mus musculus [4]): inactive; ED50 (Mus musculus [16]): 62.1 µmol/kg; ED50 (Mus musculus [5]): 378 µmol/kg; inhibition in vivo at 10 mg/kg (Mus musculus [17]): 37.8%; inhibition in vivo at 200 mg/kg (Mus musculus [18]): 55%
O=C(/C=C/c1ccc(Cl)c(Cl)c1)c1ccc(NC(=S)Nc2ccc(Cl)cc2)cc1	97.5%	Dose-dependent effect	6.15 µmol/kg	
O=C(Nc1ccc(Cl)cc1)Nc1ccc(C(=O)/C=C/c2ccc(Cl)c(Cl)c2)cc1	21.6%			Activity (Mus musculus [19]): inactive
CC(=O)Oc1ccccc1C(=O)O [ASPIRIN]	35%			Activity (Mus musculus [3]): inactive; Activity (Mus musculus [4]): inactive; ED50 (Mus musculus [5]): 605 µmol/kg
